Assay [1] concerns Mus musculus. Description: Percent increase in life span calculated as (T/C-1)X100 at a dose of 10 mg/kg/day *5. The class given is functional. Put shortly: (§1)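 C3D2F1/J mice (groups of six, av wt 25 g) were inoculated ip with 1×10^6 L1210 lymphoid leukemia cells. Dosing started 24 h after implantation and continued daily through day 5. Read-outs were median survival time of treated versus controls (T/C, 24 controls), %ILS = (T/C − 1)×100, 30-day survivors, and weight change on day 8.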

In assay [2] the test system is Mus musculus. Description: Median survival time expressed as (T/C) was measured at dose of 10 mg/kg/day *5; 15.0/7.5. The class given is functional. Put shortly: as §1
Assay [3] is filed under the species Mus musculus. Description: Number of mice survived after 30 days. The class given is functional. The method in brief:
as §1

The subject of assay [4] is Mus musculus. Description: Percent increase in life span calculated as (T/C-1)X100 at a dose of 20 mg/kg/day X5. The class given is functional. Put shortly:
as §1

A short description of assay [5]: In vitro antiproliferative activity was measured in mouse L1210 lymphoid leukemia cell line. The note with it: read-out: ED50 (the source's name).
The subject of assay [6] is Mus musculus. Description: Change in weight of mouse on day 8 was measured in L1210 lymphoid leukemia inoculated mice after ip administration at dose of 40 mg/kg/day X5. To be noted: route intraperitoneal. It counts as functional. Put shortly:
(§2)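 C3D2F1/J mice, groups of six, average weight 25 g, were inoculated ip with 1×10^6 L1210 lymphoid leukemia cells following NCI protocol. Dosing was ip, daily, starting 24 h after tumor implantation and continuing through day 5. Body-weight change in g/mouse was recorded on day 8. Pooled controls were 24 mice.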

The subject of assay [7] is MPC-11. Description: In vitro antiproliferative activity was measured in mouse myeloma MPC-11 cell line. It counts as functional. To be noted: read-out: ED50 (the source's name).
For assay [8], the system named is Mus musculus. Description: Change in weight of mouse on day 8 was measured in L1210 lymphoid leukemia inoculated mice after ip administration at dose of 10 mg/kg/day *5. It counts as functional. The note with it: route intraperitoneal. The method in brief: as §2
The test system of assay [9] is MPC-11. Description: In vitro lethal dose was measured in mouse myeloma MPC-11 cell line. It counts as functional. The note with it: read-out: LD50 (the source's name).
Assay [10] concerns Mus musculus. Description: Change in weight of mouse on day 8 was measured in L1210 lymphoid leukemia inoculated mice after ip administration at dose of 20 mg/kg/day X5. The class given is functional. To be noted: route intraperitoneal. Put shortly: as §2
Assay [11] concerns Mus musculus. Description: Percent increase in life span calculated as (T/C-1)X100 at a dose of 40 mg/kg/day X5. It counts as functional. Put shortly: as §1
Assay [12] has as its system Mus musculus. Description: Median survival time expressed as (T/C) was measured at dose of 40 mg/kg/day X5; 20.0/7.5. It counts as functional. The method in brief:
as §1

The test system of assay [13] is Mus musculus. Description: Median survival time expressed as (T/C) was measured at dose of 20 mg/kg/day X5; 18.0/7.5. The class given is functional. The method in brief:
as §1

The test system of assay [14] is Mus musculus. Description: Median survival time expressed as (T/C) was measured at dose of 10 mg/kg/day *5; 14.0/7.5. It counts as functional. Put shortly:
as §1

Assay [15] has as its system Mus musculus. Description: Percent increase in life span calculated as (T/C-1)X100 at a dose of 60 mg/kg/day X5. The class given is functional. Put shortly:
as §1

In assay [16] the test system is Mus musculus. Description: Median survival time expressed as (T/C) was measured at dose of 40 mg/kg/day X5; 19.0/7.5. It counts as functional. The method in brief: as §1
For assay [17], the system named is Mus musculus. Description: Median survival time expressed as (T/C) was measured at dose of 60 mg/kg/day x5; 8.5/8.0. It counts as functional. The method in brief: as §1
The subject of assay [18] is Mus musculus. Description: Change in weight of mouse on day 8 was measured in L1210 lymphoid leukemia inoculated mice after ip administration at dose of 60 mg/kg/day X5. It counts as functional. The note with it: route intraperitoneal. Put shortly: as §2
Assay [19] deals with Mus musculus. Description: Change in weight of mouse on day 8 was measured in L1210 lymphoid leukemia inoculated mice after ip administration at dose of 50 mg/kg/day X5. The class given is functional. To be noted: route intraperitoneal. The method in brief: as §2
Assay [20] concerns Mus musculus. Description: Median survival time expressed as (T/C) was measured at dose of 50 mg/kg/day *5; 14.0/8.0.
Assay [21] has as its system Mus musculus. Description: Percent increase in life span calculated as (T/C-1)X100 at a dose of 25 mg/kg/day X5. It counts as functional. Put shortly: as §1
For assay [22], the system named is Mus musculus. Description: Change in weight of mouse on day 8 was measured in L1210 lymphoid leukemia inoculated mice after ip administration at dose of 25 mg/kg/day X5. The class given is functional. The note with it: route intraperitoneal. Put shortly: as §2
The test system of assay [23] is Mus musculus. Description: Median survival time expressed as (T/C) was measured at dose of 25 mg/kg/day X5; 20.0/7.0.
The test system of assay [24] is Mus musculus. Description: Median survival time expressed as (T/C) was measured at dose of 40 mg/kg/day X5; 24.5/8.5. It counts as functional. Put shortly:
as §1

Assay [25] relates to Mus musculus. Description: Median survival time expressed as (T/C) was measured at dose of 20 mg/kg/day X5. It counts as functional. Put shortly:
as §1

Assay [26] deals with Mus musculus. Description: Median survival time expressed as (T/C) was measured at dose of 10 mg/kg/day *5. The class given is functional. Put shortly:
as §1

Assay [27] relates to Mus musculus. Description: Median survival time expressed as (T/C) was measured at dose of 40 mg/kg/day X5. It counts as functional. Put shortly: as §1

Consider `CCCCCCCCCCCCCCCCCC(=O)OC[C@H](COP(=O)(O)OP(=O)(O)OC[C@H]1O[C@@H](n2ccc(N)nc2=O)[C@@H](O)[C@@H]1O)OC(=O)CCCCCCCCCCCCCCCCC`, for which, in the assay on Mus musculus [1], the ILS at 10 mg/kg/day is 100%. Further, the values for the T/C with Mus musculus [2], in the assay on Mus musculus [12] and in the assay on Mus musculus [13] were 15 days, 20 days and 18 days, respectively. The same compound gave a Survivors in the assay listed under Mus musculus [3] of 0. The ILS at 20 mg/kg/day in the assay with Mus musculus [4] was 140%. Also, the EC50 in assay [5] was found to be 20 µM; in the assay on MPC-11 [7], 195 µM. Moreover, the Weight change in the assay with Mus musculus [6] is given as -0.4 g mouse-1; in the assay on Mus musculus [8], 1.2 g mouse-1; in the assay on Mus musculus [10], 1.1 g mouse-1. Moreover, the CC50 with MPC-11 [9] stood at 164 µM. For the same compound, the ILS at 40 mg/kg/day in the assay on Mus musculus [11] was 167%.
Consider `CCCCCCCCCCCCCC(=O)OC[C@H](COP(=O)(O)OP(=O)(O)OC[C@H]1O[C@@H](n2ccc(N)nc2=O)[C@@H](O)[C@@H]1O)OC(=O)CCCCCCCCCCCCC`, for which, in the assay on Mus musculus [1], the ILS at 10 mg/kg/day was 87%. For the same compound, the T/C in the assay with Mus musculus [14] was determined as 14 days; in the assay with Mus musculus [16] it was 19 days; in the assay on Mus musculus [17], 8.5 days; in the assay with Mus musculus [13], 18 days. Besides, the Survivors in the assay listed under Mus musculus [3] came to 0. Moreover, in the assay with Mus musculus [4], the ILS at 20 mg/kg/day was 140%. Also, the EC50 in [5] was 16 µM; in the assay on MPC-11 [7], 15 µM. Moreover, the Weight change in the assay with Mus musculus [6] is 0.1 g mouse-1; in the assay on Mus musculus [8] it was 1.8 g mouse-1; in the assay with Mus musculus [10], 1.15 g mouse-1; in the assay with Mus musculus [18] it was -4.6 g mouse-1. The increase in lifespan (ILS) at 60 mg/kg/day in the assay with Mus musculus [15] is 6%. Also, the CC50 in the assay on MPC-11 [9] stood at 15.2 µM. The ILS at 40 mg/kg/day in the assay on Mus musculus [11] was 153%.
`CCCCCCCCCCCCCCCC(=O)OC[C@H](COP(=O)(O)OC[C@H]1O[C@@H](n2ccc(N)nc2=O)[C@@H](O)[C@@H]1O)OC(=O)CCCCCCCCCCCCCCC` gave a Survivors in the assay listed under Mus musculus [3] of 0. Further, in assay [5], the EC50 was 13.4 µM. Moreover, the Weight change in the assay on Mus musculus [19] was 1.7 g mouse-1. The compound also came in with a T/C in the assay on Mus musculus [20] of 14 days.
Compound `CCCCCCCCCCCCCCCC(=O)OC[C@H](COP(=O)(O)OP(=O)(O)OC[C@H]1O[C@@H](n2ccc(N)nc2=O)[C@@H](O)[C@@H]1O)OC(=O)CCCCCCCCCCCCCCC` came in with a Survivors in the assay listed under Mus musculus [3] of 1. The ILS at 25 mg/kg/day with Mus musculus [21] is 186%. The EC50 amounted to 9.6 µM in assay [5] and 65 µM in the assay with MPC-11 [7]. Also, the results for the Weight change with Mus musculus [6] and in the assay with Mus musculus [22] were -1.8 g mouse-1 and 1.57 g mouse-1, respectively. Further, the CC50 with MPC-11 [9] was 68.5 µM. Also, the T/C with Mus musculus [23] is 20 days; with Mus musculus [24], 24.5 days. Besides, the ILS at 40 mg/kg/day in the assay with Mus musculus [11] was 188%.
On to `Nc1ccn([C@@H]2O[C@H](CO)[C@@H](O)[C@@H]2O)c(=O)n1` [CYTARABINE], for which the ILS at 10 mg/kg/day with Mus musculus [1] was 53%. The compound further yielded a Survivors in the assay filed under Mus musculus [3] of 0. For the same compound, the increase in lifespan (ILS) at 20 mg/kg/day in the assay with Mus musculus [4] was 65%. The T/C with Mus musculus [25] turned out to be 14 days; in the assay with Mus musculus [26], 13 days; with Mus musculus [27], 14 days. The values for the EC50 (in assay [5]; in the assay with MPC-11 [7]) were 0.1 µM and 0.99 µM, respectively. In addition, the Weight change in the assay on Mus musculus [6] is reported as 0.6 g mouse-1; with Mus musculus [8], 0.8 g mouse-1; in the assay on Mus musculus [10], 0.5 g mouse-1. Besides, in the assay on MPC-11 [9], the CC50 is 1.91 µM. In addition, the ILS at 40 mg/kg/day in the assay on Mus musculus [11] is 65%.

As a reminder, the ILS is how much longer treated animals lived than controls.

Values taken from ChEMBL document CHEMBL1121968, “Phospholipid-nucleoside conjugates. 3. Syntheses and preliminary biological evaluation of 1-beta-D-arabinofuranosylcytosine 5'-monophosphate-L-1,2-dipalmitin and selected 1-beta-D-arabinofuranosylcytosine 5-diphosphate-L-1,2-diacylglycerols” (1982).
